Test results taken from ChEMBL document CHEMBL4513216, “Probing the Open Global Health Chemical Diversity Library for Multistage-Active Starting Points for Next-Generation Antimalarials” (ACS Infect Dis, 2020).

assay: Toxicity liver stage against HepG2, at 10uM; assay type: cell-based; parameters: test concentration 10 uM, cell line HepG2-A16-CD81EGFP; settings: human, HepG2-A16-CD81EGFP cells; read-out: INHIBITION
In short: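 Uninfected HepG2-A16-CD81EGFP cells, 3 × 10^3 per well, 1536-well, plated on prespotted compound at 10 μM final, parasite-free screening media added to match infected plates; puromycin 10 μM positive, DMSO 0.5% negative; run in parallel with 48 h PbLuc assay at 37 °C, 5% CO2; viability by CellTiter-Glo luminescence, normalized to controls.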

Compound | cytotoxicity at 10 µM [%]
Cc1cccc(NC(=O)C2CC(=O)n3cnnc3S2)c1 (stereo unspecified) | 2.37
CCC(=O)N1CCCc2c(cnn2C)C1 | 3.12
c1ccc2c(Cc3nnc([C@H]4CCN(C5CCC5)C4)o3)c[nH]c2c1 | -0.0653
CS(=O)(=O)NC[C@H]1OC[C@@H](NC2CCC(F)(F)CC2)[C@@H]1O | 0.644
CN1Cc2cc(F)ccc2N(CC(O)C(F)(F)F)CCC1=O (stereo unspecified) | 1.06
O=C(NCCC(O)c1ccco1)c1ccco1 (stereo unspecified) | 7.94
O=S(=O)(NCCC(O)c1ccoc1)c1ccc(Cl)s1 (stereo unspecified) | -0.847
Cc1cccc(CS(=O)(=O)NCc2nn(C)c3c2CCCC3)c1 | 2.37
Cc1nc(-c2cnn(C)c2)nc2c1CN(C(=O)c1cccnc1)CC2 | 2.68
CCS(=O)(=O)N1CCc2cc(C(=O)N(C)C)c(NCC3CC3)nc2CC1 | 0.0623
Cc1ccc(C(=O)N2CCc3ncnc(-c4cnn(C)c4)c3CC2)o1 | 2.11
N#Cc1ccc(C(=O)N2C[C@H](OCc3cccnc3)[C@H]3COC[C@H]32)cc1 | 5.38
Cc1cccc(CN2C[C@@H]3CN(C(=O)c4conc4C)C[C@@H]3C2=O)c1 | 2.66
Cc1noc([C@@H]2C[C@H]3OCC[C@H]3N(S(=O)(=O)c3ccccc3)C2)n1 | -126
CCc1c(C(=O)O)nnn1-c1cc(C)cc(C)c1 | -6.69
Cc1nc(-c2ccccc2F)sc1C(=O)N1CCC(=O)CC1 | -7.42
COc1ccc(S(=O)(=O)N2CCCC3(CCCN3S(C)(=O)=O)C2)cc1 (stereo unspecified) | -0.908
CCc1ncnc2c1CCN(C(=O)Cc1ccccn1)CC2 | -8.75
CC(C)c1ncc(CN2CCCC(CO)C2)cn1 (stereo unspecified) | -1.49
OCc1cn(Cc2cccc(C(F)(F)F)c2)nn1 | 8.02
CC(NC(=O)N1CCS(=O)(=O)CC1)c1c(F)cccc1Cl (stereo unspecified) | 3.54
O=C(C1CCCS1)N1CCOc2cccc(F)c21 (stereo unspecified) | -6.54
COC(=O)c1ncccc1N1CCC(C(O)c2ccccc2)CC1 (stereo unspecified) | -4.11

Compound | cytotoxicity at 10 µM [%]
CC(C)(NC(=O)c1scnc1Cl)c1ccccc1 | -10.9
O=C(c1cnc(-c2ccccc2)s1)N1CCC2(CC1)OCCO2 | 2.42
CCC(=O)NC(CC(C)C)c1cccs1 (stereo unspecified) | 6.18
CC(CNC(=O)c1cccnc1O)Cn1cccn1 (stereo unspecified) | 0.144
CC(C)c1ocnc1C(=O)N1CCC2(CC1)OCCO2 | 0.0416
CNC(=O)NC(=O)CN(C)C(c1cccnc1)c1ccc(F)cc1F (stereo unspecified) | 5.3
CC(=O)c1sc(C(NC(=O)c2ccccc2)C2CC2)nc1C (stereo unspecified) | -15.5
CCOc1ccc2cc(C(=O)NCCC(=O)N(C)C)[nH]c2c1 | -6.16
Cc1ccccc1C1(CNCc2cnc(N3CCOCC3)nc2)CC1 | -8.23
Cc1csc(C2CCCN(C(=O)c3cnn4ccc(C)nc34)C2)n1 (stereo unspecified) | 2.56
COC1CCN(CCNC(=O)NC(C)c2ccc(F)c(F)c2)CC1 (stereo unspecified) | 9.88
CC(=O)N1CCN(CCNc2snc(Cl)c2C#N)CC1 | 5.69
CN(Cc1cnn(C)c1)S(=O)(=O)N1CCCCCC1 | -1.43
O=C(CS(=O)(=O)Cc1ccc(F)cc1)NCc1ccccc1F | 5.96
Cc1ccc(OCC(=O)NCc2sccc2C)nc1 | -0.509
O=c1c2cccnc2cnn1CC(O)c1ccc(F)c(F)c1 (stereo unspecified) | -7.44
CN(CCCc1cc(-c2cccc(F)c2)n[nH]1)C(=O)CCn1cncn1 | -132
COCCN(Cc1cccs1)C(=O)C1CCCN(C(N)=O)C1 (stereo unspecified) | 6.4
O=C(c1cccnc1)N(CCO)Cc1cc(Br)ccc1F | 12.7
COC(=O)c1cccc(S(=O)(=O)NC(=O)CC2CCCC2)c1 | -9.68
O=C(CCc1nc(C2CC2)no1)c1ccc2c(c1)OCCO2 | -7.04
O=C(COc1ccccc1NCc1ccc(F)cc1)N1CCOCC1 | -2.82
CN(CC(N)=O)C(=O)c1csc(Br)c1 | 3

Compound | cytotoxicity at 10 µM [%]
c1cncc(-c2nc3c(c(NCC4(c5ccncc5)CC4)n2)CCC3)c1 | 7.77
COCC(NC(=O)NCc1cccc(C#N)c1)c1ccco1 (stereo unspecified) | 2.7
Cn1cccc(NC(=O)N2CCC(CSc3ccccc3)C2)c1=O (stereo unspecified) | 40.2
COc1ccccc1OCCN1CCCC(c2noc(C3CC3)n2)C1 (stereo unspecified) | 1.26
COCC(NC(=O)c1cnn(C)c1)c1cccc(C(F)(F)F)c1 (stereo unspecified) | 1.73
CN(C)C(=O)C1CCCN1CCCNC(=O)c1ccccc1F (stereo unspecified) | -20.2
CSCC(CCO)NC(=O)Nc1cccc(Br)c1 (stereo unspecified) | -7.69
CSCC(CCO)NC(=O)Nc1cc(Br)ccc1C (stereo unspecified) | -11.1
CS(=O)(=O)N1CCCC12CCN(Cc1ccoc1)CC2 | -3.98
O=C(c1ccoc1)N1CC[C@H]2C[C@@H](c3ccncn3)O[C@@H]2C1 | -76.1
CCn1nc(CC(C)C)cc1C(=O)NCCCN1CCOCC1 | 1.6
COc1ccc(Cn2c(CCc3c(C)n[nH]c3C)n[nH]c2=O)cc1 | -144
Cc1ccccc1OCC1CCCN(C(=O)Cc2c[nH]c(=O)[nH]c2=O)C1 (stereo unspecified) | -136
CC(C)c1nccn1CC(=O)Nc1ccnn1C(C)C(C)C (stereo unspecified) | 1.11
O=C(O)[C@@H]1CN(CC(=O)N2CCCCCC2)C[C@H]1c1ccc(F)cc1 | -3.24
Cc1ncsc1CCN(C)C(=O)CN1CC2(CCNCC2)OC1=O | -7.33
CCc1nc(CN(C)C(=O)CSC)no1 | 2.25
Cc1nnc(CCNC(=O)[C@H]2CNC[C@@H](C(=O)N3CCCC3)C2)s1 | -113
Cc1nn2cc(CNc3nccc(CCC(F)(F)F)n3)nc2s1 | -8.27
COc1c(C)cc(C(C(=O)O)N(C)Cc2ccn[nH]2)cc1C (stereo unspecified) | 2.82
CN(C)C(=O)c1nc(CN2CC(c3ccccc3)CC2=O)no1 (stereo unspecified) | 0.624
CC(C)n1cnnc1CN(C)C(=O)c1ccc[nH]1 | -0.371
CC(C)[C@@H]1CN(Cc2c[nH]nc2-c2ccc(F)cc2)C[C@H]1NS(C)(=O)=O | -0.882

Compound | cytotoxicity at 10 µM [%]
O=C1OCCN1Cc1ccc(C(F)(F)F)cc1F | -0.419
COc1cccc(-c2n[nH]c3c2CN(C(=O)c2ccncc2)CC3)c1 | -5.55
c1cc2c(cc1CN1CCC(Cc3noc(C4CC4)n3)CC1)OCCO2 | 14.9
CCc1nc(C)c(C(=O)N[C@@H]2c3ccccc3C[C@@H]2O)o1 | 4.57
O=C(O)c1cc(-c2cn[nH]c2)cc(S(=O)(=O)N2CCSCC2)c1 | -8.26
Cc1ccc(CN2CC[C@@]3(O)CCN(S(=O)(=O)N(C)C)C[C@H]3C2)cc1C | -1.42
N[C@@H]1c2ccccc2C2(CCN(C(=O)c3ccccc3O)CC2)[C@H]1O | 6.38
COc1ccc(CCN2C(=O)O[C@@H]3CN(C4CCOCC4)C[C@@H]32)cc1 | 6.86
Cc1ncc(S(C)(=O)=O)c(C2CCCNC2)n1 (stereo unspecified) | 1.17
COc1ccccc1CN(C)C(=O)c1cc(CN2CCC(O)CC2)on1 | -26.7
CS(=O)(=O)c1ccc(C(=O)NCCNc2ncccn2)cc1 | -5.15
Cc1nc(C)n(CC2CN(CCOc3cccc(C#N)c3)CCO2)n1 (stereo unspecified) | -13.2
CCc1noc(C(C)N2CCN(CCOCC(F)(F)F)CC2)n1 (stereo unspecified) | -9.45
CCCNC(=O)NC(=O)CNC(C)(C)c1ccc2c(c1)OCCO2 | -14.7
CC(C)n1cc(CN2CCCN(C(=O)CC3CCCO3)CC2)cn1 (stereo unspecified) | -12.4
Cn1cc(NC(=O)C2CC(c3ccccc3)C2)ccc1=O (stereo unspecified) | -4.42
COc1ncccc1C(=O)N1CCCC(n2ccnc2)C1 (stereo unspecified) | -5.1
Cn1cc(CN2CCCN(C(=O)c3sccc3C#N)CC2)cn1 | -1.37
COc1ccsc1C(=O)N1CCCC(n2nc(C)cc2C)C1 (stereo unspecified) | -9.41
Cc1cc(C)n(C2CCCN(C(=O)Cc3cccs3)C2)n1 (stereo unspecified) | -20.8
CN(Cc1ccncc1)C(=O)NCc1nnc2n1CCCCC2 | -26
Cc1cnc(C(=O)N2CCCN(c3nc(C)cs3)CC2)cn1 | -8.81
O=C(Cc1csc(-c2ccco2)n1)N1CCSCC1 | -16.2

Compound | cytotoxicity at 10 µM [%]
Cc1cnn(CC2CN(Cc3nc(-c4cccnc4)no3)CCO2)c1 (stereo unspecified) | -20.5
NC(=O)NC(=O)CCN1CCCN(c2nccs2)CC1 | 11.1
Cc1cc(C)n(CC2CCCCN2CCCS(N)(=O)=O)n1 (stereo unspecified) | 6.28
O=C(Cc1ccccn1)N1CCN(C(=O)c2cccc3[nH]ncc23)CC1 | -2.48
Cn1cnnc1C1CCCN(C(=O)NCCc2ccccc2F)C1 (stereo unspecified) | -1.88
Cc1noc(C2CN(Cc3ccc4c(c3)CCO4)C2)n1 | -0.478
Cc1noc([C@H]2C[C@@H]3CCN(CC4CC4)C[C@H]3O2)n1 | -7.23
c1cc(CN2CCCC3(COCCN(Cc4c[nH]nn4)C3)C2)cs1 (stereo unspecified) | 8.59
Cn1cccc1C(=O)NCc1cn2c(n1)CN(CC1CCOCC1)CC2 | 8.33
COc1cc(CNCC(O)c2ccc(C)cc2)cc2c1OCO2 (stereo unspecified) | -0.282
O=C(c1cscn1)N1CCC2(CCN(Cc3cccs3)CC2)C1 | 3.91
CN(C)CCN1CCc2c(nnn2C)C1COCc1ccccc1 (stereo unspecified) | -90.3
Cc1nc(CN2C(=O)C[C@@H]3[C@@H]2CCN3CC2CCOCC2)cs1 | -135
Cc1ccc(NC2COC3(CCN(Cc4ccn(C)n4)CC3)C2)nn1 (stereo unspecified) | -1.68
O=C(Nc1cnccn1)[C@H]1CC[C@@H]2[C@@H](CCN2Cc2ccccn2)O1 | -139
CNC(=O)CN1CCc2c(CNc3nccs3)n[nH]c2C1 | 3.25
O=C(NCc1cccs1)[C@H]1CC[C@@H]2[C@@H](CCN2C2CCC2)O1 | -6.34
Cn1ccnc1CN1CCC2(CC1)CN(c1ccccc1)C(=O)CO2 | -0.414
CCN1CCC2(CC1)CC(NCc1cccc(C)n1)c1ccccc1O2 (stereo unspecified) | -1.46
